Data on 1 compound can be found in ChEMBL document CHEMBL4339251, “Prenylated Bibenzyls from the Chinese Liverwort Radula constricta and Their Mitochondria-Derived Paraptotic Cytotoxic Activities” (J Nat Prod, 2019).

Active and inactive are the calls of the source. No cut-off for these calls is given here.

In assay [1] the test system is A549. In words: Induction of apoptosis in human A549 cells assessed as induction of PARP cleavage at 2.5 to 10 uM incubated for 24 hrs by Western blot analysis. Format: functional, cell-based. The gist of the method:
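Western blot. Cells were cultured overnight in six-well plates, then exposed to various concentrations for 24 h before immunoblotting.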

Assay [2] deals with A549. Kind of assay: Induction of mitochondria dysfunction in human A549 cells assessed as mitochondrial membrane potential incubated for 1 hr by JC-1 dye based flow cytometry relative to 0 hrs control. Format: functional. The gist of the method: (§1)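 Membrane potential. After treatment for the indicated times, ΔΨm was measured by JC-1 (5 μg/mL) staining and flow cytometry, relative to the 0 h control. Mean ± SD, n = 3.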
On the technique in general: In flow cytometry, cells or beads pass a laser one at a time.

Assay [3] relates to A549. Kind of assay: Induction of apoptosis in human A549 cells assessed as late apoptotic cells at 20 uM by annexinV-FITC and propidium iodide staining based flow cytometric analysis (reference value: 3.14%). Format: functional.
Assay [4] relates to NCI-H1299. In words: Induction of cytoplasmic vacuolization in human NCI-H1299 cells at 10 uM measured within 3 hrs by optical microscopy. Format: functional, cell-based. In short, it runs like this:
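Morphology. A549 or NCI-H1299 cells were treated at 10 μM and vacuole formation was followed by optical microscopy at the indicated times.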

In assay [5] the test system is NCI-H1299. In words: Induction of mitochondria-derived paraptosis in human NCI-H1299 cells assessed as formation of fluorescent vacuoles after 3 hrs by Mito-Tracker staining based fluorescence microscopy. Format: functional, cell-based. In short, it runs like this:
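Live-cell imaging. Treated cells on coverslips were stained with Mito-Tracker Red (100 nM) at 37 °C for 30 min, washed three times with PBS and stained with Hoechst 33342 (10 μg/mL) for 15 min. Images were taken by confocal or fluorescence microscopy at the indicated times.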

Assay [6] deals with A549. In words: Induction of mitochondria-derived paraptosis in human A549 cells assessed as reduction in intensity of mitochondria fluorescence up to 24 hrs by Mito-Tracker staining based fluorescence microscopy. Format: functional, cell-based. The gist of the method: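 Mitochondrial fluorescence. After treatment for the indicated times, cells were stained with Mito-Tracker Red (100 nM) and 10 000 cells per sample were analysed by flow cytometry. Cells with decreased red fluorescence were gated as "pale" cells.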

The subject of assay [7] is NCI-H1299. In words: Induction of mitochondria-derived paraptosis in human NCI-H1299 cells assessed as induction of HMGB1 translocation from nucleus to cytoplasm at 10 uM incubated for 24 hrs by immunofluorescence staining. Format: functional, cell-based. In short, it runs like this:
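HMGB1 immunofluorescence. Cells were treated at 10 μM for 24 h, fixed in 4% paraformaldehyde for 30 min, permeabilised with 0.3% Triton X-100 for 15 min and blocked with 5% BSA for 30 min. Anti-HMGB1 was applied at 4 °C overnight and the secondary antibody at 37 °C for 1 h. Nuclei were counterstained with DAPI and cells imaged by confocal microscopy.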

For another assay, the system named is U-251. Kind of assay: Cytotoxicity in human U251 cells assessed as reduction in cell viability incubated for 48 hrs by MTT assay. To be noted: U-251, 48 h. Format: functional, cell-based. In short, it runs like this:
(§2)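 MTT viability. U251 and NCI-H1299 were grown in DMEM, the other lines in RPMI 1640, each with 10% FBS, penicillin and streptomycin, at 37 °C in 5% CO2. Cells were seeded in 96-well plates overnight and exposed to a range of concentrations. MTT (5 mg/mL) was added for 4 h, formazan was dissolved in DMSO and absorbance read at 570 nm. Three independent experiments.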

Assay [8] concerns A549. Kind of assay: Induction of apoptosis in human A549 cells assessed as late apoptotic cells at 10 uM by annexinV-FITC and propidium iodide staining based flow cytometric analysis (reference value: 3.14%). Format: functional.
In assay [9] the test system is NCI-H1299. Kind of assay: Induction of apoptosis in human NCI-H1299 cells assessed as late apoptotic cells at 10 uM by annexinV-FITC and propidium iodide staining based flow cytometric analysis (reference value: 3.29%). Format: functional.
Assay [10] concerns NCI-H1299. Kind of assay: Induction of ROS generation in human NCI-H1299 cells by DCFH-DA staining based flow cytometry. Format: functional, cell-based. To be noted: TDE = time-dependent effect. In short, it runs like this: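 ROS by flow cytometry. Cells were exposed for the indicated times, then stained with DCFH-DA (10 μM). DCF mean fluorescence intensity was compared with untreated control. Mean ± SD, n = 3.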

Assay [11] has as its system A549. In words: Cytotoxicity in human A549 cells assessed as reduction in cell viability incubated for 48 hrs by MTT assay. The following applies: A549, 48 h. Format: functional, cell-based. The gist of the method: as §2
Assay [12] concerns NCI-H1299. In words: Cytotoxicity in human NCI-H1299 cells assessed as reduction in cell viability incubated for 48 hrs by MTT assay. Format: functional, cell-based. To be noted: NCI-H1299, 48 h. The gist of the method:
as §2

For assay [13], the system named is NCI-H1299. In words: Induction of mitochondria dysfunction in human NCI-H1299 cells assessed as mitochondrial membrane potential incubated for 1 hr by JC-1 dye based flow cytometry relative to 0 hrs control. Format: functional. The gist of the method:
as §1

Assay [14] relates to NCI-H1299. In words: Induction of apoptosis in human NCI-H1299 cells assessed as late apoptotic cells at 20 uM by annexinV-FITC and propidium iodide staining based flow cytometric analysis (reference value: 3.29%). Format: functional.
The test system of assay [15] is NCI-H1299. Kind of assay: Induction of cytoplasmic vacuolization in human NCI-H1299 cells at 10 uM treated for 3 hrs after pre-treatment with pan-caspase inhibitor Z-VAD-FMK for 1 hr by optical microscopy. Format: functional, cell-based. The gist of the method:
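Caspase-inhibitor morphology. Cells were treated with DMSO, 20 μM Z-VAD-FMK, 10 μM compound, or the combinations for 3 h, then imaged by optical microscopy.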

`COC(=O)c1c(CCc2ccccc2)cc(O)c(CC=C(C)C)c1O`: the result in the assay on A549 [1] was inactive. For the same compound, the Activity with A549 [2] was 50%; with A549 [3], 4.14%; in the assay on A549 [8], 3.39%; in the assay on NCI-H1299 [9], 3.36%; with NCI-H1299 [10] it was “Tde”; with NCI-H1299 [13], 25%. In addition, the Activity in the assay on NCI-H1299 [14] is on record as 2.95%. The result with NCI-H1299 [4], in the assay on NCI-H1299 [5], in the assay with A549 [6], in the assay on NCI-H1299 [7] and with NCI-H1299 [15] was Active. Moreover, the IC50 amounted to 9 µM in the assay on U-251, 6 µM in the assay with A549 [11] and 5.1 µM with NCI-H1299 [12].

One may read the IC50 as the midpoint of a concentration-inhibition curve.
